Experimental data from ChEMBL document CHEMBL4689842, “EUbOPEN Chemogenomics Library wave 1” (2021).

Test system: HEK-293T
Experiment: Multiplex assay against HEK293T;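 for Population Tubulin-Different-Phenotype (%): share of the cells with healthy nuclei that show this phenotype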
Format: toxicity, cell-based
Settings: human
In short: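 Phenotypes for tubulin, mitochondrial mass and membrane permeability are expressed as per cents of healthy-nucleus cells. Cells were stained live at seeding with Hoechst33342, BioTracker Green Microtubule Cytoskeleton Dye, MitoTracker Red and Annexin V Alexa Fluor 680, then imaged after compound addition on a CQ1 microscope at 37°C and 5% CO2. Machine-learning gating in CellPathfinder separated Hoechst high-intensity objects from normal cells, divided normal cells by nuclear state (healthy, pyknosed, fragmented) and divided pyknosed cells into mitotic or apoptotic.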

[1] = 12 h, 1 µM, compound concentration 1 uM, replicate 1
[2] = 12 h, 1 µM, compound concentration 1 uM, replicate 2
[3] = 12 h, 10 µM, compound concentration 10 uM, replicate 1
[4] = 12 h, 10 µM, compound concentration 10 uM, replicate 2
[5] = 24 h, 1 µM, compound concentration 1 uM, replicate 1
[6] = 24 h, 1 µM, compound concentration 1 uM, replicate 2
[7] = 24 h, 10 µM, compound concentration 10 uM, replicate 1
[8] = 24 h, 10 µM, compound concentration 10 uM, replicate 2
[9] = 48 h, 1 µM, compound concentration 1 uM, replicate 1
[10] = 48 h, 1 µM, compound concentration 1 uM, replicate 2
[11] = 48 h, 10 µM, compound concentration 10 uM, replicate 1
[12] = 48 h, 10 µM, compound concentration 10 uM, replicate 2

## CNc1cc(Oc2cc(C(=O)Nc3cc(N4CCN(C)CC4)cc(C(F)(F)F)c3)ccc2C)ncn1
[1]
  Population Apoptotic (%): 79%
  Population Fragmented Nuclei (%): 14%
  Population Healthy Nuclei (%): 13%
  Population Hoechst High Intensity Objects (%): 20%
  Population Membrane Permeable-Phenotype (%): 0%
  Population Mitochondria Different-Phenotype (%): 96%
  Population Mitotic Cells (%): 20%
  Population Normal (%): 79%
  Population Pyknosed Nuclei (%): 72%
  Population Tubulin-Different-Phenotype (%): 89%
  Total Cell Count: 263
[2]
  Population Apoptotic (%): 41%
  Population Fragmented Nuclei (%): 8%
  Population Healthy Nuclei (%): 21%
  Population Hoechst High Intensity Objects (%): 6%
  Population Membrane Permeable-Phenotype (%): 2%
  Population Mitochondria Different-Phenotype (%): 69%
  Population Mitotic Cells (%): 58%
  Population Normal (%): 93%
  Population Pyknosed Nuclei (%): 70%
  Population Tubulin-Different-Phenotype (%): 76%
  Total Cell Count: 213
[3]
  Population Apoptotic (%): 86%
  Population Fragmented Nuclei (%): 17%
  Population Healthy Nuclei (%): 3%
  Population Hoechst High Intensity Objects (%): 21%
  Population Membrane Permeable-Phenotype (%): 0%
  Population Mitochondria Different-Phenotype (%): 100%
  Population Mitotic Cells (%): 13%
  Population Normal (%): 78%
  Population Pyknosed Nuclei (%): 80%
  Population Tubulin-Different-Phenotype (%): 83%
  Total Cell Count: 256
[4]
  Population Apoptotic (%): 98%
  Population Fragmented Nuclei (%): 5%
  Population Healthy Nuclei (%): 4%
  Population Hoechst High Intensity Objects (%): 14%
  Population Mitotic Cells (%): 1%
  Population Normal (%): 85%
  Population Pyknosed Nuclei (%): 89%
  Population Tubulin-Different-Phenotype (%): 60%
  Total Cell Count: 127
[5]
  Population Apoptotic (%): 73%
  Population Fragmented Nuclei (%): 18%
  Population Healthy Nuclei (%): 12%
  Population Hoechst High Intensity Objects (%): 21%
  Population Membrane Permeable-Phenotype (%): 0%
  Population Mitochondria Different-Phenotype (%): 96%
  Population Mitotic Cells (%): 26%
  Population Normal (%): 78%
  Population Pyknosed Nuclei (%): 69%
  Population Tubulin-Different-Phenotype (%): 81%
  Total Cell Count: 269
[6]
  Population Apoptotic (%): 41%
  Population Fragmented Nuclei (%): 12%
  Population Healthy Nuclei (%): 36%
  Population Hoechst High Intensity Objects (%): 5%
  Population Membrane Permeable-Phenotype (%): 1%
  Population Mitochondria Different-Phenotype (%): 63%
  Population Mitotic Cells (%): 58%
  Population Normal (%): 94%
  Population Pyknosed Nuclei (%): 51%
  Population Tubulin-Different-Phenotype (%): 70%
  Total Cell Count: 284
[7]
  Population Apoptotic (%): 88%
  Population Fragmented Nuclei (%): 15%
  Population Healthy Nuclei (%): 0%
  Population Hoechst High Intensity Objects (%): 26%
  Population Membrane Permeable-Phenotype (%): 0%
  Population Mitochondria Different-Phenotype (%): 100%
  Population Mitotic Cells (%): 11%
  Population Normal (%): 73%
  Population Pyknosed Nuclei (%): 84%
  Population Tubulin-Different-Phenotype (%): 100%
  Total Cell Count: 264
[8]
  Population Apoptotic (%): 97%
  Population Fragmented Nuclei (%): 6%
  Population Healthy Nuclei (%): 3%
  Population Hoechst High Intensity Objects (%): 18%
  Population Mitotic Cells (%): 2%
  Population Normal (%): 81%
  Population Pyknosed Nuclei (%): 89%
  Population Tubulin-Different-Phenotype (%): 75%
  Total Cell Count: 126
[9]
  Population Apoptotic (%): 68%
  Population Fragmented Nuclei (%): 24%
  Population Healthy Nuclei (%): 21%
  Population Hoechst High Intensity Objects (%): 18%
  Population Membrane Permeable-Phenotype (%): 1%
  Population Mitochondria Different-Phenotype (%): 76%
  Population Mitotic Cells (%): 31%
  Population Normal (%): 81%
  Population Pyknosed Nuclei (%): 54%
  Population Tubulin-Different-Phenotype (%): 74%
  Total Cell Count: 297
[10]
  Population Apoptotic (%): 40%
  Population Fragmented Nuclei (%): 14%
  Population Healthy Nuclei (%): 65%
  Population Hoechst High Intensity Objects (%): 4%
  Population Membrane Permeable-Phenotype (%): 6%
  Population Mitochondria Different-Phenotype (%): 25%
  Population Mitotic Cells (%): 59%
  Population Normal (%): 95%
  Population Pyknosed Nuclei (%): 19%
  Population Tubulin-Different-Phenotype (%): 51%
  Total Cell Count: 421
[11]
  Population Apoptotic (%): 91%
  Population Fragmented Nuclei (%): 32%
  Population Healthy Nuclei (%): 1%
  Population Hoechst High Intensity Objects (%): 29%
  Population Membrane Permeable-Phenotype (%): 0%
  Population Mitochondria Different-Phenotype (%): 100%
  Population Mitotic Cells (%): 8%
  Population Normal (%): 70%
  Population Pyknosed Nuclei (%): 66%
  Population Tubulin-Different-Phenotype (%): 33%
  Total Cell Count: 273
[12]
  Population Apoptotic (%): 98%
  Population Fragmented Nuclei (%): 7%
  Population Healthy Nuclei (%): 5%
  Population Hoechst High Intensity Objects (%): 26%
  Population Membrane Permeable-Phenotype (%): 20%
  Population Mitotic Cells (%): 1%
  Population Normal (%): 73%
  Population Pyknosed Nuclei (%): 87%
  Population Tubulin-Different-Phenotype (%): 80%
  Total Cell Count: 131
